High-throughput results: PubChem, Broad Institute
HIV Env fusion = inhibitors of HIV-1 Env-driven cell-cell fusion, primary screen, HeLa-JRFL effector, CEM21 target cells, luciferase; inhibition, % at 12.3 µM; actives 1.1% (n = 360,000); AID 651610, 2012;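 active = mean replicate inhibition score of at least 50 and every replicate individually at or above 50; inconclusive = only one of the two criteria met; inactive = mean below 50 and not all replicates reaching 50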;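 also: 0% = plate neutral controls and 100% = maraviroc near 300 nM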
N-glyco inh = increase of ERlucT glycosylation luciferase signal, primary screen, N-linked glycosylation inhibitor project, D54 ERlucT cells, luminescence, set 2; D54 ERlucT glycosylation luciferase reporter, 24 h; percent of 100 nM tunicamycin response; reporter increase, % at 12.5 µM; actives 0.23% (n = 360,000);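 active = mean luciferase reporter signal, scaled so untreated is 0 and the glycosylation-blocking control 100, at or above a set limit in every replicate; inconclusive = mean reaches the limit but not every replicate does; inactive = mean below the limit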;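 also: luciferase carries N-glycosylation sites so blocking glycosylation raises the light; 0% = median of neutral control wells and 100% = median of 100 nM tunicamycin wells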
PAX8 inh HTS = inhibitors of PAX8-driven TPO luciferase reporter, primary screen, RMG-I cells, single concentration | SteadyGlo, 24 h | inhibition, % at 12.6 µM | actives 1.2% (n = 360,000);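 active = mean replicate inhibition at least 60% with every replicate also reaching 60%; inconclusive = only one of the two criteria is met; inactive = mean below 60% and not all replicates reaching 60%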;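 also: luciferase light reporting Pax8 driven TPO promoter activity; plate controls were median of neutral control wells for no effect and mitoxantrone controls for full effect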
MLL AF4-AF9 inh = inhibitors of AF4 peptide binding to AF9, primary screen, biochemical, AlphaScreen, biotin-AF4 peptide, FLAG-AF9, single point | Protein AF-9 (Homo sapiens), P42568 | inhibition, % at 10 µM | actives 0.47% (n = 350,000) | AID 651704, 2012;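 active = every replicate reaching a set inhibition limit, whatever the replicate mean, cut at about 25% in these data; inconclusive = mean inhibition reaches that limit but some replicates miss it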;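 also: 0% = plate neutral control median and 100% = total signal loss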
Target sequence (P42568 whole entry, looked up): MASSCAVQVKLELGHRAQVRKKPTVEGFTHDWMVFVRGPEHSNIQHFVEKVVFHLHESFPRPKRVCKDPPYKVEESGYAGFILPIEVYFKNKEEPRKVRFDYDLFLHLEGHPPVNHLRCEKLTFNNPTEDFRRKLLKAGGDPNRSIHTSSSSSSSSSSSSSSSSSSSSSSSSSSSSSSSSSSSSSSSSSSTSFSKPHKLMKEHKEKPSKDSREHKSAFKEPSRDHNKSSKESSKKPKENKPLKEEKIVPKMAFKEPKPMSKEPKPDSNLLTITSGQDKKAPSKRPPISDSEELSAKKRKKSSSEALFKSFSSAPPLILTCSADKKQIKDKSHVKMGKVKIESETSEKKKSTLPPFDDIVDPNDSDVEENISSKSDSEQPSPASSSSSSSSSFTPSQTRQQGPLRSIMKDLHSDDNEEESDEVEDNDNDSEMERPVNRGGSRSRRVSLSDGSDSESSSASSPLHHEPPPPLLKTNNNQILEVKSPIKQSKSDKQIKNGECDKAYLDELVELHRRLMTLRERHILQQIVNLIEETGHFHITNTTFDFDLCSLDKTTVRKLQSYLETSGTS
FN deposition inh = inhibitors of fibronectin matrix deposition, primary screen, AH1F cells, Alexa488-fibronectin fluorescence, plate reader. AH1F fibroblasts, overnight. inhibition, % at 12.6 µM. AID 743247, 2014. actives 0.086% (n = 350,000);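 active = mean inhibition across replicates of 30% or more, regardless of how many single replicates reach that level; inconclusive = mean under 30% yet at least half of replicates reach 30%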;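 also: positive control wells lacked labelled fibronectin entirely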
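Test system: AH1F fibroblast monolayer depositing Alexa488-labelled fibronectin into matrix. Input: 10000 cells per well. Technique: fluorescence, ex 485 nm, em 525 nm. Buffer or medium: DMEM plus 2% serum, read in PBS. Timing: 1 h cell adhesion before compound, then overnight fibronectin incubation. Compound: single dose, pinned. Read-out basis: inhibition from reduced deposited-fibronectin fluorescence.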
EWS-Fli block = EWS/Fli-driven NR0B1 reporter inhibitors, primary screen, A673 cells, NR0B1 luciferase, luminescence, MLPCN library | viability-normalised | inhibition, % at 12.6 µM | actives 0.67% (n = 350,000) | AID 651661, 2012;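 active = mean inhibition of at least 50% after viability correction, with every replicate also passing that limit; inconclusive = mean reaches 50% but only one of two replicates passes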;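 also: firefly luciferase signal divided by Alamar Blue viability fluorescence both relative to DMSO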
An asterisk follows results filed as active; ? = inconclusive; · = no result given; [ ] = remark or other dose. Sampled rows, rich in hits. Any-hit rate of the full collection: about 2.5%.

SMILES | HIV Env fusion | N-glyco inh | PAX8 inh HTS | MLL AF4-AF9 inh | FN deposition inh | EWS-Fli block
Cn1cnc(S(=O)(=O)N[C@H]2C=C[C@H](CC(=O)Nc3ccccc3)O[C@@H]2CO)c1 | 12[16.7 µM] | · | · | -1 | · | -1
CN(C)CCCN(C(=O)CCc1ccccc1)c1nc2ccc(Br)cc2s1 | -36 | -7 | 11 | 26* | 15 | 35
COc1ccc(Cn2nnnc2C(c2cc3cc(C)cc(C)c3[nH]c2=O)N2CCOCC2)cc1 (stereo not given) | 131* | 4 | · | · | 6 | ·
CN(C)c1ccc(-c2ccnc3c2CC(C)(C(=O)NCc2cccs2)O3)cc1 (stereo not given) | -115 | 14 | 13 | 6 | 10 | 47
C[C@H]1CCCCO[C@@H](CN(C)S(=O)(=O)c2ccccc2)[C@@H](C)CN([C@@H](C)CO)C(=O)c2cc(NC(=O)NC3CCCCC3)ccc2O1 | 20[16.7 µM] | · | 69* | -2 | 4 | 14
CCC(=O)Nc1ccc(C(=O)OCc2ccccc2)cc1 | -8 | -4 | -86 | 1 | 2 | -24
O=C(Nc1ccccc1)c1cn2ccccc2n1 | 35 | -20 | -17 | -1 | -1 | 30
Cc1nc2c(-c3ccc(Cl)cc3)c(C)[nH]n2c(=O)c1Cc1ccccc1 | 57* | -13 | 62* | 7 | 11 | 14
COc1cc(CNc2ncnc3c2ncn3[C@H]2CN(Cc3ccc(C(=O)O)cc3)C[C@@H](CO)O2)cc(OC)c1OC | -20 | 0 | 13 | 0 | 4 | -10
C[C@@H]1CN([C@H](C)CO)C(=O)Cc2cc(NC(=O)Nc3ccc(C(F)(F)F)cc3)ccc2O[C@H]1CN(C)C(=O)Nc1ccc(F)cc1 | -2[16.7 µM] | · | 1 | -2 | · | -5
CC1=Nc2cc(C(=O)NCCCOC(C)C)ccc2Sc2ccc(C)cc21 | -235 | 18 | 28 | · | -17 | 59*
CCOC(=O)c1c(C)cc2c(CO)n[nH]c(=O)c2c1C | 56* | -3 | -23 | -2 | 8 | -12
COc1ccc(OC)c(NC(=O)C(C)OC(=O)c2cc3ccccc3[nH]2)c1 (stereo not given) | 58* | -4 | 44 | -1 | 12 | 7
CCC(=O)Nc1ccc2c(c1)C(=O)N(C)C[C@@H](OC)[C@H](C)CN(Cc1ccccc1F)[C@H](C)CO2 | · | · | 5 | 7 | -11 | -7
CC(=O)c1sc(NC(=O)CCS(=O)(=O)c2ccc(F)cc2)nc1C | 11 | -11 | 77* | -8 | -5 | -12
CCCC(=O)Nc1ccc2c(c1)OC[C@@H](C)N(C(=O)C1CCCC1)C[C@H](C)[C@H](OC)CN(C)C2=O | -4[16.7 µM] | · | · | -1 | 0 | -8
C=C1CC2(OC1=O)c1ccccc1CCc1ccccc12 | 39 | -23 | 71* | -1 | 20 | 52*
Cc1ccc(S(=O)(=O)N2CCCCC2)cc1 | 17 | 0 | 19 | -19 | -7 | -10
CC(C)(Sc1ccc(CCN(CCCCC2CCCCC2)C(=O)NC2CCCCC2)cc1)C(=O)O | 57* | 2 | -19 | -7 | -9 | 5
CCN1CCN(c2ccc(S(=O)(=O)N3CCCCC3)cc2NC(=O)Cc2c(F)cccc2Cl)CC1 | -2 | -3 | 17 | 5 | 9 | ·
C[C@H]1CCCCO[C@H](CN(C)Cc2ccc(Cl)c(Cl)c2)[C@@H](C)CN([C@@H](C)CO)C(=O)c2cc(NC(=O)Nc3ccccc3)ccc2O1 | 39[16.7 µM] | · | 85* | 1 | 1 | 14
O=C(Cc1cccc2ccccc12)NCC(=O)N1CCN(CC(=O)Nc2ccc(F)cc2)CC1 | 65* | 2 | 37 | -10 | -4 | 3
COc1cccc(CN2CC3(C2)CN(C(=O)C2CC2)[C@@H](CO)c2c3c3ccc(OC)cc3n2C)c1 | · | · | · | 26* | · | -2
Nc1ccc(-c2nc3ccc(N)cc3[nH]2)cc1 | -25 | 2 | 45 | 11 | -11 | 2
O=C(Nc1ccc(N2CCOCC2)cc1)c1cnccn1 | 32 | -20 | 58 | -39 | -4 | 57*
SMILES | HIV Env fusion | N-glyco inh | PAX8 inh HTS | MLL AF4-AF9 inh | FN deposition inh | EWS-Fli block
CNC(=O)C[C@@H]1CC[C@H]2[C@H](COc3ccc(NC(=O)Nc4cccc(Cl)c4)cc3C(=O)N2C)O1 | 6[16.7 µM] | · | 10 | 0 | -4 | -12
CCOC(=O)c1[nH]c(C)c(C(=O)Nc2ccccc2C)c1C | -151 | 19 | 1 | -4 | 4 | 35
CC(C)(C)c1ccc(C(=O)NCCOc2ccccc2)cc1 | -65 | -18 | -7 | -2 | 1 | 64*
CC(C)(O)c1[nH]c2ccc(C#N)cc2c1C(C)(C)O | 50 | · | -11 | 46* | 19 | -8
CC[C@@]12C(=O)N(c3ccccc3)C(=O)N1[C@H](c1ccc(OC)cc1)[C@@H]1C(=O)N(C(C)(C)C)C(=O)[C@@H]12 | 73* | -2 | -32 | -8 | 2 | -7
Cc1ccc(-c2ccc3c(c2)O[C@H](CN(C)Cc2ccncc2)[C@@H](C)CN([C@H](C)CO)S3(=O)=O)cc1 | 39[16.7 µM] | · | · | -3 | 29 | 72*
CSc1cccc(NC(=O)c2cnn3ccccc23)c1 | -94 | -8 | -84 | 2 | 14 | -48
CCCC#Cc1ccc2c(c1)O[C@@H](CN(C)Cc1ccccc1)[C@H](C)CN([C@@H](C)CO)S2(=O)=O | 3[16.7 µM] | · | 13 | -3 | -1 | -1
